ChEMBL document CHEMBL4052588, “Design of a Biased Potent Small Molecule Inhibitor of the Bromodomain and PHD Finger-Containing (BRPF) Proteins Suitable for Cellular and in Vivo Studies” (J Med Chem, 2017)

Experiments:
[1] = molecular target: T1, Bromodomain-containing protein 9 (Homo sapiens, UniProt Q9H8M2); test: Inhibition of human His tagged BRD9 incubated for 30 mins followed by addition of biotinylated peptide and further incubation for 30 mins measured by AlphaScreen assay
T1 sequence (Q9H8M2 whole entry): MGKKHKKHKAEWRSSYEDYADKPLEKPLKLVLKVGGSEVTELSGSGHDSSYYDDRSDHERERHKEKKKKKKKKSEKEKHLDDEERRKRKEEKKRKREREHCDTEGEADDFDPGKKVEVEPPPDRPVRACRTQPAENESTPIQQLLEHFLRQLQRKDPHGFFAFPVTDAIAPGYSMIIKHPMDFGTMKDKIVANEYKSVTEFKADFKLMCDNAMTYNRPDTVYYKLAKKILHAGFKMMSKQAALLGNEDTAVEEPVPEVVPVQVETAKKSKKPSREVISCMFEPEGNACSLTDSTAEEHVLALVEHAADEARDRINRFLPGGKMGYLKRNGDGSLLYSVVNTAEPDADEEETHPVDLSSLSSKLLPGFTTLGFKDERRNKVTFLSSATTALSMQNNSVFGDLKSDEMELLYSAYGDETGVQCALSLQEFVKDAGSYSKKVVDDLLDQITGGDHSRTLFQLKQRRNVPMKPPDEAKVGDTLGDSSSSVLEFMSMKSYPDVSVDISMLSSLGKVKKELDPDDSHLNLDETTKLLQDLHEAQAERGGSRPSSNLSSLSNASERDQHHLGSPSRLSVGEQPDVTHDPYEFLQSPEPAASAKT

[2] = molecular target: Bromodomain adjacent to zinc finger domain protein 2A (Homo sapiens, UniProt Q9UIF9); test: Inhibition of human BAZ2A expressed in Escherichia coli BL21 after 1 hr by BROMOscan assay
Peregrin = molecular target: T2, Peregrin (Homo sapiens, UniProt P55201); test: Inhibition of human His tagged BRPF1 incubated for 30 mins followed by addition of biotinylated peptide and further incubation for 30 mins measured by AlphaScreen assay
T2 sequence (P55201 whole entry): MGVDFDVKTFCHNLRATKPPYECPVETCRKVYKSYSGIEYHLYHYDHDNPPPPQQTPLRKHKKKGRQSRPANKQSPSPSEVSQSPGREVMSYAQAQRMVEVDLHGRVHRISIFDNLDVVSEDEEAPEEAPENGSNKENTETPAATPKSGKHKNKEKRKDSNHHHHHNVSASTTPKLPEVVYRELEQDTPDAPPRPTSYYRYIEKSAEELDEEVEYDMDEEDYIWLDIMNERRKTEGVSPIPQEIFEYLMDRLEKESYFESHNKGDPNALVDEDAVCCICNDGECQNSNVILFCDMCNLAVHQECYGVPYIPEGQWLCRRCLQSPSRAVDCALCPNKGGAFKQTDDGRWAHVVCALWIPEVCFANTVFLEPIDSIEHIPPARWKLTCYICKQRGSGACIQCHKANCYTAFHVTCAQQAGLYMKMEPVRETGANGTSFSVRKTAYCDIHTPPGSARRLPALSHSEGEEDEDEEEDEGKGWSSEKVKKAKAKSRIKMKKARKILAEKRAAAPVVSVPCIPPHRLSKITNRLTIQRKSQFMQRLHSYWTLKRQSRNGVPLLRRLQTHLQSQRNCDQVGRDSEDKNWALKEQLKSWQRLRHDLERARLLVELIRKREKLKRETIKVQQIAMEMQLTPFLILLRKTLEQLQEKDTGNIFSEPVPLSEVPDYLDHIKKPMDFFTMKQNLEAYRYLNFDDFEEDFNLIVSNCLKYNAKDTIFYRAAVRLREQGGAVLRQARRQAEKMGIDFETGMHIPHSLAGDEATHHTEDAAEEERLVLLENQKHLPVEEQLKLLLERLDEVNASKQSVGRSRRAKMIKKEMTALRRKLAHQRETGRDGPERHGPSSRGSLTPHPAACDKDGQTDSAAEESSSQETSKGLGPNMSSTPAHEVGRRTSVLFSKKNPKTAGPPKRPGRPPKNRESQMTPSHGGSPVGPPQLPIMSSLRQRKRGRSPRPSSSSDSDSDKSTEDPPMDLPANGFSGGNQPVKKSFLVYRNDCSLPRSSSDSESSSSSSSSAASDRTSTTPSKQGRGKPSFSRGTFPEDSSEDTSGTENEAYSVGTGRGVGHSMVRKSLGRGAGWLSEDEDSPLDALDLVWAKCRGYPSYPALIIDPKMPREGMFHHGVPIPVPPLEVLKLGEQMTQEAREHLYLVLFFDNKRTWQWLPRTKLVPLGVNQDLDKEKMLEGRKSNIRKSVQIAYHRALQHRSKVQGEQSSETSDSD
How it was run: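 Independent AlphaScreen biochemical confirmation of BRPF bromodomain inhibition, with BRD9 and BRD4(BD1) as counter-screens. Test compound was serially diluted from a 100 mM DMSO stock.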

[3] = molecular target: Chromatin remodeling regulator CECR2 (Homo sapiens, UniProt Q9BXF3); test: Inhibition of human CECR2 expressed in Escherichia coli BL21 after 1 hr by BROMOscan assay
[4] = molecular target: Bromodomain-containing protein 4 (Homo sapiens, UniProt O60885); test: Inhibition of human His tagged BRD4-BD1 incubated for 30 mins followed by addition of biotinylated peptide and further incubation for 30 mins measured by AlphaScreen assay
hERG (KCNH2) = hERG (KCNH2) (Homo sapiens, UniProt Q12809); test: Inhibition of human ERG at 30 uM
SW-620 = test: Growth inhibition of human SW620 cells after 72 hrs; assay type: functional; details: SW-620, 72 h
[5] = Growth inhibition of human Panc 02.03 cells after 72 hrs; assay type: functional; details: Panc 02.03, 72 h
THP-1 = test: Growth inhibition of human THP1 cells after 72 hrs; assay type: functional; details: THP-1, 72 h
CWR22R = test: Growth inhibition of human 22Rv1 cells after 72 hrs; assay type: functional; details: 22Rv1, 72 h
IM-9 = test: Growth inhibition of human IM9 cells after 72 hrs; assay type: functional; details: IM-9, 72 h

Chain of Chromatin remodeling regulator CECR2 (Q9BXF3 whole entry): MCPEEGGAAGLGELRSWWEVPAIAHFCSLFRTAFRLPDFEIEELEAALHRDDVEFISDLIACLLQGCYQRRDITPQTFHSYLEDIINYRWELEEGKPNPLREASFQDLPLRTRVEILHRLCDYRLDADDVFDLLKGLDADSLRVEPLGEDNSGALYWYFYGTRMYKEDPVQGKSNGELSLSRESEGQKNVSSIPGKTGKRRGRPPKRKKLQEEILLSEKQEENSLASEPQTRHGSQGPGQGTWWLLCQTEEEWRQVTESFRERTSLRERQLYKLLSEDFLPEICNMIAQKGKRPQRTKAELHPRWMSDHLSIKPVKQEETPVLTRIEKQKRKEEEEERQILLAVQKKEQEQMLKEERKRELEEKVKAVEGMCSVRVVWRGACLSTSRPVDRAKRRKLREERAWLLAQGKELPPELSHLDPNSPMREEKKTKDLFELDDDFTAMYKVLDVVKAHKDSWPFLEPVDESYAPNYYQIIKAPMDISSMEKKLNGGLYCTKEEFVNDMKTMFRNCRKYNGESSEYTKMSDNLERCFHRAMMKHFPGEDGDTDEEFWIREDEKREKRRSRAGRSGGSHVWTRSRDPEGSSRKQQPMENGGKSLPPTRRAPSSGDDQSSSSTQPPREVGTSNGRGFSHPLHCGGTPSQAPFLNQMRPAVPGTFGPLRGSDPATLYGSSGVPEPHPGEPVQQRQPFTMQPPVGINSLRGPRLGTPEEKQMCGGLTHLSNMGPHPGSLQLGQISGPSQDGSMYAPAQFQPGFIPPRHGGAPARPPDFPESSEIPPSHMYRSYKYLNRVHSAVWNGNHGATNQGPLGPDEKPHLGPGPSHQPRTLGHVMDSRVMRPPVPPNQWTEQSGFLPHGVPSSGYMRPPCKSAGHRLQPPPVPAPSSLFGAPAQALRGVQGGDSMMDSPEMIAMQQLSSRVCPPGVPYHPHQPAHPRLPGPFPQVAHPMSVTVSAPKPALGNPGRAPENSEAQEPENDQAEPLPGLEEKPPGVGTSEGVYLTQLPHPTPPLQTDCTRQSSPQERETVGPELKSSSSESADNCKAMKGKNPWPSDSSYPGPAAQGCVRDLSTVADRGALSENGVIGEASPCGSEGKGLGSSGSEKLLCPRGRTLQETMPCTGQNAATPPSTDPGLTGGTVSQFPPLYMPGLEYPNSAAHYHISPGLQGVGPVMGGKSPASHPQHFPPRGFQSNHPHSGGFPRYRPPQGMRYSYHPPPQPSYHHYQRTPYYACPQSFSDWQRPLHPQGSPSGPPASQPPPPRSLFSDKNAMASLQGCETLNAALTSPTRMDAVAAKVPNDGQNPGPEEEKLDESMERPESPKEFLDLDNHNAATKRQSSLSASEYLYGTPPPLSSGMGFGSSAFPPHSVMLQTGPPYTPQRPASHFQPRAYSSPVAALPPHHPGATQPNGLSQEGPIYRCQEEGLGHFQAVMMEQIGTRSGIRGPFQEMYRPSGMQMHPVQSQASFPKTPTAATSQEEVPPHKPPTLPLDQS
Chain of Bromodomain adjacent to zinc finger domain protein 2A (Q9UIF9 whole entry, the tested form may be a part): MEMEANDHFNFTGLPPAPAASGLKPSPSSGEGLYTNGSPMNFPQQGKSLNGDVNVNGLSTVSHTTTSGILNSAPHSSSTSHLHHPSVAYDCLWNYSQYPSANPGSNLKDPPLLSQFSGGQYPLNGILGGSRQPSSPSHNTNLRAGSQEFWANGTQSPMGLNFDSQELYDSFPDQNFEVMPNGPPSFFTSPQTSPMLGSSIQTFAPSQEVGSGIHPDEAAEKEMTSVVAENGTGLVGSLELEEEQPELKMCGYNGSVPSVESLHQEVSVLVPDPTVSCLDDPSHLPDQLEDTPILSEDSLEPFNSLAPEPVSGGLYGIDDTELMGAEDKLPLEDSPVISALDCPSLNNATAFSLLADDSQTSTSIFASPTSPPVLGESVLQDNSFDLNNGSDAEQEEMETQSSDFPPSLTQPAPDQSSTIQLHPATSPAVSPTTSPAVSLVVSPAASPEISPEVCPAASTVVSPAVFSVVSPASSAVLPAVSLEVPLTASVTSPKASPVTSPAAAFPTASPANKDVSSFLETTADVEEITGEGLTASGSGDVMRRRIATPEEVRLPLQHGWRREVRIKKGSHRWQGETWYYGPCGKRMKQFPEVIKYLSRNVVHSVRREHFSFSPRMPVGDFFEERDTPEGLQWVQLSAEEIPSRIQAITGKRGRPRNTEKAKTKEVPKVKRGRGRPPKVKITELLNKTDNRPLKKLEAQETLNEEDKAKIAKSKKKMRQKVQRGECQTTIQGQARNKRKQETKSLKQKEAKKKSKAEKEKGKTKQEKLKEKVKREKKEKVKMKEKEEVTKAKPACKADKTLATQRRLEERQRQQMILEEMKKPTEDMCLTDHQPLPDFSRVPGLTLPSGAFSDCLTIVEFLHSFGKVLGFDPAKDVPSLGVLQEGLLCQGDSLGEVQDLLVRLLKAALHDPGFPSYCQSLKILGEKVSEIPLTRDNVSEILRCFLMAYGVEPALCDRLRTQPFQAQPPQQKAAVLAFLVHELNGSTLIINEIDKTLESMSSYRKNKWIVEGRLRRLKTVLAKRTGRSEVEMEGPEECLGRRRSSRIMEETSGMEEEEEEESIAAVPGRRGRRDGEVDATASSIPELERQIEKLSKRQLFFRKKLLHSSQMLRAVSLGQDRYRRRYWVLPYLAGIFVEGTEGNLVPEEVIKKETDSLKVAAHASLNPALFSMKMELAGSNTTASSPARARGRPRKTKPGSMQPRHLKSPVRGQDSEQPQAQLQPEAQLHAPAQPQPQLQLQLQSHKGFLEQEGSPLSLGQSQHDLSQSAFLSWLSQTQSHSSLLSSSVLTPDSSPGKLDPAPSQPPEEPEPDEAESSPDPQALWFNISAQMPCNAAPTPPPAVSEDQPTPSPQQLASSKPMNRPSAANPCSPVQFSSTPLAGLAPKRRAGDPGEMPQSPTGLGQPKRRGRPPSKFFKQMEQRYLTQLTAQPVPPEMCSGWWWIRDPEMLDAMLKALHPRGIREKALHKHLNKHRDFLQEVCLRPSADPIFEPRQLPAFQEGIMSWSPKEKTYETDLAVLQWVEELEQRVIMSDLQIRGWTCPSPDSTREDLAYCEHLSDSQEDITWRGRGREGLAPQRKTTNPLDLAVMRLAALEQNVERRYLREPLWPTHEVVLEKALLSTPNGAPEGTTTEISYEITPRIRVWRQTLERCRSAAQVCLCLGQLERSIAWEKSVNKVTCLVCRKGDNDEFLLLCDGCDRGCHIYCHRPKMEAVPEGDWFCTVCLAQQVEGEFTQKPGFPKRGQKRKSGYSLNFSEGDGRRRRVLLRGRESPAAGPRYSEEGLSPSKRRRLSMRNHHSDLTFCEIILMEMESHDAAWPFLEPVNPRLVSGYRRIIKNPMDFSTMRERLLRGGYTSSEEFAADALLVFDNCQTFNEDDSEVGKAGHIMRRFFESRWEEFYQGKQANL
Chain of hERG (KCNH2) (Q12809 whole entry): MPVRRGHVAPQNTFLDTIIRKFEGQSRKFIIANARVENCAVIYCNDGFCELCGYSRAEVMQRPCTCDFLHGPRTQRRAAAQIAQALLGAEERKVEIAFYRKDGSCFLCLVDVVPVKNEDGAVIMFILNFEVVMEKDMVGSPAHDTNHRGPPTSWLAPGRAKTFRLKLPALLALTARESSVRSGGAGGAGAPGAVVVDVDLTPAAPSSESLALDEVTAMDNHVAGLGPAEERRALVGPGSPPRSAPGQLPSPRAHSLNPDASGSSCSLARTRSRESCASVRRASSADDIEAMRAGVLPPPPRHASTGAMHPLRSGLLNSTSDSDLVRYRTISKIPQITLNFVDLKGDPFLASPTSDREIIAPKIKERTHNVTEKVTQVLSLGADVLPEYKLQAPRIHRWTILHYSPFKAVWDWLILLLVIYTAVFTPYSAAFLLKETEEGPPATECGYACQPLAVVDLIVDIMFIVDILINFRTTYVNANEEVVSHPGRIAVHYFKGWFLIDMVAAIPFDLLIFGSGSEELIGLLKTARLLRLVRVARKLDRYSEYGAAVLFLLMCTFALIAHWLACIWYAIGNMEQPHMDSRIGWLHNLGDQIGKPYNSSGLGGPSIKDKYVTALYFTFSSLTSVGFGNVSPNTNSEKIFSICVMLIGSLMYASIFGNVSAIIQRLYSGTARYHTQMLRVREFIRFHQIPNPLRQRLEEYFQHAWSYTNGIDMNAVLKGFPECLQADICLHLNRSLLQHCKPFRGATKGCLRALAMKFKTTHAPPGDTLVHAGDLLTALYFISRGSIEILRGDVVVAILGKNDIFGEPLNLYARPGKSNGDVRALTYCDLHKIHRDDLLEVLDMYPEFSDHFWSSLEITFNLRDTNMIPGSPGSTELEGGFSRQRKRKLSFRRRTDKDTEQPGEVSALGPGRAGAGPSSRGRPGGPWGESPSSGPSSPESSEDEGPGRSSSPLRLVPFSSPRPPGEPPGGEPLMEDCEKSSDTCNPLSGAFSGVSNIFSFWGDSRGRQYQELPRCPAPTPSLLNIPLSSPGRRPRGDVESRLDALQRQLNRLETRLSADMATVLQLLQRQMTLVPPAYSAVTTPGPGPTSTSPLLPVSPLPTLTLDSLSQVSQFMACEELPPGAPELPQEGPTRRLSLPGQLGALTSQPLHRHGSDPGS

| IC50 [1] [µM] | IC50 [2] [µM] | IC50 (Peregrin) [µM] | IC50 [3] [µM] | IC50 [4] [µM] | GI50 (SW-620) [µM] | GI50 (THP-1) [µM] | SMILES | inhibition at 30 µM (hERG (KCNH2)) [%] | GI50 [5] [µM] | GI50 (CWR22R) [µM] | GI50 (IM-9) [µM] |
| --- | --- | --- | --- | --- | --- | --- | --- | --- | --- | --- | --- |
| > 20 | > 100 | > 20 | > 100 | > 20 |  |  | CCc1cc2cc(NS(=O)(=O)c3ccc(C#N)cc3)ccc2n(CC)c1=O |  |  |  |  |
| 1.1 |  | 0.14 |  | > 20 | 1 to 10 | 5.7 | Cc1cc2cc(NS(=O)(=O)c3ccc(C#N)cc3)ccc2n(C)c1=O | 45.6 | 1 to 10 | 1 to 10 | 1 to 10 |
